Active and inactive are the calls of the source. The calls are words filed in the database; no cut-off is given here.
Key:
Heat shock protein HSP90 [1] = molecular target: T1, Heat shock protein HSP90 (Homo sapiens, UniProt P07900+P08238); assay: Inhibition of HSP90 in human JR8 cells assessed as down-regulation of Cdk4 protein at IC80 concentration after 24 hrs by immunoblotting; assay type: cell-based
Method in brief: (§1)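 Cells seeded at 100,000 cells/mL, treated 24 h later for 24 h at the equitoxic IC80 concentration given per compound and cell line. Whole-cell extracts (40 µg) run on SDS-PAGE and immunoblotted. Actin was the loading control, and tubulin the loading control for EGFR.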

IGROV-1 [2] = assay: Antiproliferative activity against human IGROV1 cells after 72 hrs; assay type: functional, cell-based; conditions: IGROV-1, 72 h
Heat shock protein HSP90 [3] = molecular target: T1, Heat shock protein HSP90; assay: Inhibition of HSP90 in human JR8 cells assessed as down-regulation of Raf-1 protein at IC80 concentration after 24 hrs by immunoblotting; assay type: cell-based; method in brief: as §1
Heat shock protein HSP90 [4] = molecular target: T1, Heat shock protein HSP90; assay: Inhibition of HSP90 in human A431 cells assessed as down-regulation of survivin protein at IC80 concentration after 24 hrs by immunoblotting; assay type: cell-based; conditions: A-431; method in brief: as §1
Heat shock protein HSP90 [5] = molecular target: T1, Heat shock protein HSP90; assay: Inhibition of HSP90 in human A431 cells assessed as down-regulation of EGFR protein at IC80 concentration after 24 hrs by immunoblotting; assay type: cell-based; conditions: A-431; method in brief: as §1
Heat shock protein HSP90 [6] = molecular target: T1, Heat shock protein HSP90; assay: Inhibition of HSP90 in human A431 cells assessed as reduction of Raf-1/Hsp90 precipitation at 11 uM after 4 hrs by co-immunoprecipitation analysis; conditions: A-431
Heat shock protein HSP90 [7] = molecular target: T1, Heat shock protein HSP90; assay: Inhibition of HSP90 in human IGROV1 cells assessed as down-regulation of survivin protein at IC80 concentration after 24 hrs by immunoblotting; assay type: cell-based; conditions: IGROV-1; method in brief: as §1
Heat shock protein HSP90 [8] = molecular target: T1, Heat shock protein HSP90; assay: Inhibition of HSP90 in human A431 cells assessed as reduction of Hsp70/Hsp90 precipitation at IC80 concentration after 4 hrs by co-immunoprecipitation analysis; assay type: cell-based; conditions: A-431
Heat shock protein HSP90 [9] = molecular target: T1, Heat shock protein HSP90; assay: Inhibition of HSP90 in human A431 cells assessed as down-regulation of survivin protein after 24 hrs by immunoblotting; assay type: cell-based; conditions: a-431; method in brief: as §1
Heat shock protein HSP90 [10] = molecular target: T1, Heat shock protein HSP90; assay: Inhibition of HSP90 in human A431 cells assessed as down-regulation of EGFR protein after 24 hrs by immunoblotting; assay type: cell-based; conditions: a-431; method in brief: as §1
[11] = Antiproliferative activity against human JR8 cells after 72 hrs; assay type: functional, cell-based; conditions: JR8, 72 h
Heat shock protein HSP90 [12] = molecular target: T1, Heat shock protein HSP90; assay: Inhibition of HSP90 in human A431 cells assessed as down-regulation of Raf-1 protein at IC80 concentration after 24 hrs by immunoblotting; assay type: cell-based; conditions: A-431; method in brief: as §1
Heat shock protein HSP90 [13] = molecular target: T1, Heat shock protein HSP90; assay: Inhibition of HSP90 in human A431 cells expressing p53 mutant assessed as down-regulation of p53 protein at IC80 concentration after 24 hrs by immunoblotting; assay type: cell-based; conditions: A-431; method in brief: as §1
[14] = Inhibition of yeast full-length recombinant HSP90 ATPase activity expressed in Escherichia coli strain BL21(DE3) assessed as inorganic phosphate release after 3 hrs; set-up: species or system Saccharomyces cerevisiae
A-431 = assay: Antiproliferative activity against human A431 cells after 72 hrs; assay type: functional, cell-based; conditions: A-431, 72 h
Heat shock protein HSP90 [15] = molecular target: T1, Heat shock protein HSP90; assay: Inhibition of HSP90 in human IGROV1 cells assessed as down-regulation of Raf-1 protein at IC80 concentration after 24 hrs by immunoblotting; assay type: cell-based; conditions: IGROV-1; method in brief: as §1
NCI-H460 = assay: Antiproliferative activity against human NCI-H460 cells after 72 hrs; assay type: functional, cell-based; conditions: NCI-H460, 72 h
Heat shock protein HSP90 [16] = molecular target: T1, Heat shock protein HSP90; assay: Inhibition of HSP90 in human IGROV1 cells assessed as down-regulation of Akt protein at IC80 concentration after 24 hrs by immunoblotting; assay type: cell-based; conditions: IGROV-1; method in brief: as §1
Heat shock protein HSP90 [17] = molecular target: T1, Heat shock protein HSP90; assay: Inhibition of HSP90 in human A431 cells assessed as down-regulation of Akt protein after 24 hrs by immunoblotting; assay type: cell-based; conditions: a-431; method in brief: as §1
IGROV-1 [18] = assay: Antitumor activity against human IGROV1 cells xenografted in athymic Swiss nude mouse assessed as increase of mouse survival at 25 mg/kg, ip administered qd for 4 days/week for 2 weeks; assay type: functional, organism-based; set-up: dose 25 mg/kg
Method in brief: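 Female athymic Swiss nude mice, 8–10 weeks old. IGROV-1 ovarian carcinoma was serially passaged ip as ascites, and 2.5 × 10^6 cells in 0.2 mL saline were injected ip. Dosing ip at 25 mg/kg daily, 4 days/week for 2 weeks, began the day after implant. End point was median survival time, reported as T/C% (treated/control MST × 100).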

IGROV-1 [19] = assay: Induction of apoptosis in human IGROV1 cells assessed as PARP1 cleavage at 11 uM after 48 hrs by Western blotting; assay type: functional, cell-based
Method in brief: (§2)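 IGROV-1 cells treated with 11 µM compound for 24 or 48 h. Cells rinsed with ice-cold PBS containing 0.1 mM orthovanadate and lysed in hot sample buffer. 40 µg of total extract run on SDS-PAGE and blotted onto nitrocellulose. Probed for cleaved caspase-3 and PARP-1.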

Heat shock protein HSP90 [20] = molecular target: T1, Heat shock protein HSP90; assay: Inhibition of HSP90 in human A431 cells assessed as down-regulation of Cdk4 protein at IC80 concentration after 24 hrs by immunoblotting; assay type: cell-based; conditions: A-431; method in brief: as §1
[21] = Binding affinity to HSP90 by surface plasmon resonance analysis
Heat shock protein HSP90 [22] = molecular target: T1, Heat shock protein HSP90; assay: Inhibition of HSP90 in human JR8 cells assessed as down-regulation of survivin protein at IC80 concentration after 24 hrs by immunoblotting; assay type: cell-based; method in brief: as §1
IGROV-1 [23] = assay: Induction of apoptosis in human IGROV1 cells assessed as activation of caspase 3 at 11 uM after 48 hrs by Western blotting; assay type: functional, cell-based; method in brief: as §2
Heat shock protein HSP90 [24] = molecular target: T1, Heat shock protein HSP90; assay: Inhibition of HSP90 in human A431 cells assessed as reduction of Hsp70/Hsp90 precipitation at 11 uM after 4 hrs by co-immunoprecipitation analysis; conditions: A-431
Heat shock protein HSP90 [25] = molecular target: T1, Heat shock protein HSP90; assay: Inhibition of HSP90 in human IGROV1 cells assessed as down-regulation of Cdk4 protein at IC80 concentration after 24 hrs by immunoblotting; assay type: cell-based; conditions: IGROV-1; method in brief: as §1
Heat shock protein HSP90 [26] = molecular target: T1, Heat shock protein HSP90; assay: Inhibition of HSP90 in human A431 cells assessed as up-regulation of HSP70 protein at IC80 concentration after 24 hrs by immunoblotting; assay type: cell-based; conditions: A-431; method in brief: as §1
Heat shock protein HSP90 [27] = molecular target: T1, Heat shock protein HSP90; assay: Inhibition of HSP90 in human A431 cells assessed as down-regulation of Cdk4 protein after 24 hrs by immunoblotting; assay type: cell-based; conditions: a-431; method in brief: as §1
Heat shock protein HSP90 [28] = molecular target: T1, Heat shock protein HSP90; assay: Inhibition of HSP90 in human JR8 cells assessed as down-regulation of Akt protein at IC80 concentration after 24 hrs by immunoblotting; assay type: cell-based; method in brief: as §1
Heat shock protein HSP90 [29] = molecular target: T1, Heat shock protein HSP90; assay: Inhibition of HSP90 in human A431 cells assessed as down-regulation of Akt protein at IC80 concentration after 24 hrs by immunoblotting; assay type: cell-based; conditions: A-431; method in brief: as §1
[30] = Binding affinity to HSP90 after 4 hrs by fluorescence polarization assay
Heat shock protein HSP90 [31] = molecular target: T1, Heat shock protein HSP90; assay: Inhibition of HSP90 in human JR8 cells assessed as down-regulation of EGFR protein at IC80 concentration after 24 hrs by immunoblotting; assay type: cell-based; method in brief: as §1
Heat shock protein HSP90 [32] = molecular target: T1, Heat shock protein HSP90; assay: Inhibition of HSP90 in human A431 cells assessed as reduction of Raf-1/Hsp90 precipitation at IC80 concentration after 4 hrs by co-immunoprecipitation analysis; assay type: cell-based; conditions: A-431
[33] = Antiproliferative activity against human STO cells after 72 hrs; assay type: functional, cell-based
Method in brief: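 Cells seeded 24 h before, then exposed to compound for 72 h (about three doublings in controls), in medium with 10% heat-inactivated FBS at 37 °C. Compound dissolved fresh in DMSO and diluted in medium. Adherent cells trypsinized and counted electronically. IC50 is the concentration giving 50% growth inhibition, read from dose–response curves.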

Row | inhibition (Heat shock protein HSP90 [1]) | Raf-1 protein down-regulation (Heat shock protein HSP90 [3]) | inhibition (Heat shock protein HSP90 [5]) | EC50 (Heat shock protein HSP90 [10]) | IC50 [14] | IC50 (A-431) | inhibition (Heat shock protein HSP90 [15]) | IC50 (NCI-H460) | inhibition (Heat shock protein HSP90 [16]) | EC50 (Heat shock protein HSP90 [17]) | EC50 (Heat shock protein HSP90 [27]) | inhibition (Heat shock protein HSP90 [28]) | IC50 [30] | inhibition (Heat shock protein HSP90 [31]) | inhibition (Heat shock protein HSP90 [32]) | Compound | IC50 (IGROV-1 [2]) | EC50 (Heat shock protein HSP90 [9]) | IC50 [11] | IC80 (A-431) | inhibition (Heat shock protein HSP90 [22]) | other results
1 | Active | Active | Active | 11 µM | 9.87 µM | 5530 nM | Active | 50 µM | Active | 16.8 µM | 8.49 µM | Active | 61.7 µM | Active | Active | CCC(C)/C=C/C=C/C=C/C(=O)/C=C(\O)C1=C2C=C3CC(CO)OC=C3C(=O)[C@]2(C)OC1=O (some centres undefined) [BULGARIALACTONE B] | 4650 nM | 11 µM | 6.42 µM | 11 µM | Active | inhibition (Heat shock protein HSP90 [4]): Active; inhibition (Heat shock protein HSP90 [6]): Active; inhibition (Heat shock protein HSP90 [7]): Active; inhibition (Heat shock protein HSP90 [8]): Active; inhibition (Heat shock protein HSP90 [12]): Active; inhibition (Heat shock protein HSP90 [13]): Active; Activity (IGROV-1 [18]): Active; inhibition (IGROV-1 [19]): Active; inhibition (Heat shock protein HSP90 [20]): Active; Kd [21]: 1.3 nM; inhibition (IGROV-1 [23]): Active; inhibition (Heat shock protein HSP90 [24]): Active; inhibition (Heat shock protein HSP90 [25]): Active; inhibition (Heat shock protein HSP90 [26]): inactive; inhibition (Heat shock protein HSP90 [29]): Active
2 | Active | Active | Active | 3.57 µM | 5.75 µM | 300 nM | Active | 4.3 µM | Active | 8.93 µM | 4.93 µM | Active | 27.7 µM | Active | Active | CCC(C)/C=C/C=C/C=C/C(=O)/C=C(\O)C1=C2C=C(CC(O)CO)/C(=C/NCc3ccccc3)C(=O)[C@]2(C)OC1=O (some centres undefined) | 200 nM | 2.32 µM | 4.8 µM | 2.7 µM | Active | IC80 (IGROV-1 [2]): 2300 nM; IC50 [33]: 3.57 µM; IC80 [33]: 11.6 µM; IC80 [11]: 10.7 µM
